DNMT1 block – blocks human DNA methyltransferase DNMT1; P26358; DNMT1 molecular beacon, Hinp1I cleavage, fluorescence; inhibition (reported as % activation of signal), % at 10 µM; 360,000 compounds, 0.83% hits; in the data active = inhibition above about 50%
Rpn11 block – blocks the human proteasome subunit Rpn11 | human 26S proteasome, Ub4-pepOG fluorescence polarization; 20S core pre-blocked with epoxomicin | inhibition, % at 20 µM | 360,000 compounds, 0.59% hits;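 active = inhibition at 20 µM, scaled to each plate's controls, above about 33%, limit read from the data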
LMPTP block – LMPTP (human) inhibition | inhibition, % at 20 µM | P24666 | AID 651560 | 360,000 compounds, 0.22% hits | recombinant LMPTP-A, OMFP fluorogenic substrate, fluorescence intensity;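 active = compounds that cut the enzyme signal by at least half of the control window in the single-dose screen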;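 also: plate controls were DMSO wells with enzyme plus substrate for no effect and substrate without enzyme for full effect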
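Assay system: LMPTP-A, protein tyrosine phosphatase of low molecular weight / Medium: pH 6.0 Bis-Tris buffer with DTT and Triton X-100 / Schedule: 50 min enzyme reaction at room temperature, protected from light / Measured by: endpoint fluorescence intensity from OMFP dephosphorylation / Read-out basis: % inhibition relative to no-enzyme and uninhibited control wells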
Scp-1 inhibitor – blocks human Scp-1 phosphatase activity; Recombinant Scp1, phosphopeptide, malachite green phosphate absorbance; AID 493091; Q9GZU7; 340,000 compounds, 0.88% hits; inhibition, % at 20 µM;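 active = inhibition above about 50% at 20 µM, limit read from the data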;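 also: plate controls were DMSO wells with enzyme for no effect and wells lacking enzyme for full effect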
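Times: enzyme reaction 45 min at room temperature, colour 5 min, stabilisation 30 min. Material: SCP-1 catalytic fragment, aa 76-261. Medium: Acidic Tris acetate buffer with magnesium and detergent. Signal: colorimetric free-phosphate detection, absorbance 630 nm. Read-out basis: % inhibition of SCP-1 phosphate liberation. Reagent: Phosphorylated 17-residue peptide substrate.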
STEP block – blocks human striatal-enriched tyrosine phosphatase | P54829 | recombinant STEP, OMFP fluorogenic substrate, fluorescence | inhibition, % at 20 µM | 360,000 compounds, 0.25% hits | AID 588621;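 active = inhibition at 20 µM, scaled per plate between control wells, above about 37%, limit read from the data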;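 also: 0% = DMSO with enzyme and substrate and 100% = substrate only without enzyme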
Target sequence (P54829 whole entry, looked up): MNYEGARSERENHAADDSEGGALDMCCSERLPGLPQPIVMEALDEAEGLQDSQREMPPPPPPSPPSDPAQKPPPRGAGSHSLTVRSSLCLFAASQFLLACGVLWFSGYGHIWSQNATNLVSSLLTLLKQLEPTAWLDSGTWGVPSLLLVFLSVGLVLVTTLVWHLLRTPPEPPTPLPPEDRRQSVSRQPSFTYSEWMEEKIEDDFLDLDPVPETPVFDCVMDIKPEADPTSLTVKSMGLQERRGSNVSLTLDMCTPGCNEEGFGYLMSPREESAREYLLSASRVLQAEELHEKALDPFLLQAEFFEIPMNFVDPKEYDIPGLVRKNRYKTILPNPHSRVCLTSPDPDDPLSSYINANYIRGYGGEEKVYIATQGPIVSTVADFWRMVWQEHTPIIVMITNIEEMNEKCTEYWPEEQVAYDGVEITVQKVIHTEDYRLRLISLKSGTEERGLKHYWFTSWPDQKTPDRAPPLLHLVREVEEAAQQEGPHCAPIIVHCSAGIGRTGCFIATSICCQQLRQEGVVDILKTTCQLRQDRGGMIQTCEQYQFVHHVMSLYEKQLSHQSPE
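Also added – OMFP at 25 µM · Test system – STEP tyrosine phosphatase · Technique – FITC-channel fluorescence of OMFP product · Schedule – 20 min at room temperature, dark · Evaluation – control-normalized % inhibition with plate pattern correction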
SUMO1-SIM PPI – alters human SUMO1 binding to SIM partners. P63165. SUMO1 binding to a labelled peptide, TR-FRET, 1 h. inhibition, % at 20 µM. 360,000 compounds, 0.33% hits; in the data active = inhibition above about 37%
Scp1 confirm – confirmation of human Scp-1 phosphatase inhibitors; inhibition, % at 20 µM; shares compounds with Scp-1 inhibitor; recombinant SCP-1 catalytic domain, phosphate release, malachite green absorbance; 2,500 compounds, 61% hits;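 active = inhibition of at least 30% at 20 µM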;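 also: plate controls were DMSO with enzyme for no effect and buffer wells lacking enzyme for full effect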
Scp-1 MG ctr – counter-screen for Scp-1 inhibitors: colorimetric interference; shares compounds with Scp-1 inhibitor; Colorimetric interference counterscreen, malachite green absorbance 630 nm; apparent inhibition (interference), % at 20 µM; 2,500 tested, under 10 active; AID 540313;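 active = inhibition of at least 30% at 20 µM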;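 also: compounds added after enzyme reaction finished so only phosphate colour detection is probed; plate controls were DMSO wells with completed Scp-1 reaction for no effect and substrate wells lacking enzyme for full effect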
Scp1 DSF – validation of human Scp-1 inhibitors by thermal shift binding. shares compounds with Scp-1 inhibitor. Recombinant SCP1, Sypro Orange thermal shift Tm. thermal shift relative to vanadate control, % at 40 µM. 1,500 compounds, 25% hits. AID 540329;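 active = substances whose mean melting-temperature shift, as a percentage of the reference inhibitor's shift, reaches about 5.3%, limit read from the data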;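 also: 0% = Tm of DMSO wells and 100% = Tm with sodium orthovanadate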
Rpn11 confirm – Rpn11 inhibition confirmation, single concentration. shares compounds with Rpn11 block. purified human 26S proteasome, Ub4-pepOG fluorescence polarization; proteasome pretreated with epoxomicin. inhibition, % at 20 µM. 1,900 compounds, 29% hits. AID 602318
MMP-2 counter – MMP-2 (human) inhibition counter-screen; 1,900 compounds, 4% hits; shares compounds with Rpn11 block; recombinant MMP-2, FRET peptide cleavage fluorescence; inhibition, % at 20 µM;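 also: human MMP-2 activated beforehand with APMA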
Thrombin FP – blocks bovine thrombin, flagging nonselective RPN11 hits; 1,900 compounds, 13% hits; AID 602333; inhibition, % at 20 µM; bovine thrombin cleavage of Ub4-pepOG, fluorescence polarization; shares compounds with Rpn11 block;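 active = mean inhibition at least 40% at 20 µM, or signal 3 deviations below plate average, so some actives read negative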;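 also: plate controls were thrombin with DMSO for no effect and buffer wells lacking thrombin for full effect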
STEP inh conf – confirmation of human STEP phosphatase inhibitors; shares compounds with STEP block; recombinant STEP, OMFP fluorogenic substrate, fluorescence; inhibition, % at 20 µM; 520 compounds, 32% hits; AID 623866; call rule not given here;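 also: 0% = enzyme with substrate plus DMSO and 100% = substrate without enzyme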
The depositor's hits bear a star. Only some compounds are listed: those with a hit (about 2.3% of all), similar ones and a draw of the others. Rule as the data show it, unless noted: active = inhibition above about 40%; inactive = the rest.

O=C(Nc1nc2ccsc2c(=O)s1)c1ccc(Cl)cc1 was read as DNMT1 block 24.0, Rpn11 block 15.7, LMPTP block 53.9*, Scp-1 inhibitor 102.7*, STEP block 96.0*, SUMO1-SIM PPI -30.7, Scp1 confirm 72.1*, Scp-1 MG ctr -10.1, Scp1 DSF 4.7 and STEP inh conf 0.4.
CCOC(=O)c1c(C)[nH]c(C)c1C(=O)CSc1nnc(-c2ccco2)n1Cc1ccccc1 was read as DNMT1 block -4.2, Rpn11 block 6.5, LMPTP block -0.9, Scp-1 inhibitor -3.6, STEP block 0.2 and SUMO1-SIM PPI 0.0.
For COc1cc(/C=N/NC(=O)c2ccccc2O)ccc1OCC(=O)Nc1ccccc1 the results were DNMT1 block 0.1, Rpn11 block 39.8, LMPTP block 37.8, Scp-1 inhibitor 63.1*, STEP block 61.5*, SUMO1-SIM PPI 11.2, Scp1 confirm 70.4*, Scp-1 MG ctr -10.6, Scp1 DSF -5.4 and STEP inh conf 82.9*.
For CC(C)CC(NC(=O)C(COCc1ccccc1)NC(=O)OC(C)(C)C)C(=O)NN (centres undefined) the results were DNMT1 block 2.0, Rpn11 block -4.1, LMPTP block 0.3, Scp-1 inhibitor -5.7, STEP block -0.6 and SUMO1-SIM PPI 17.8.
For O=C(NNc1ncnc2ccccc12)c1cccc(Cl)c1 the results were DNMT1 block 2.2, Rpn11 block 73.6*, LMPTP block 6.4, Scp-1 inhibitor 99.9*, STEP block 37.7*, SUMO1-SIM PPI 0.5, Scp1 confirm 91.4*, Scp-1 MG ctr -7.1, Scp1 DSF -11.3, Rpn11 confirm 77.2*, MMP-2 counter -26.3, Thrombin FP -3.9 and STEP inh conf 1.1.
CN(CCOc1ccccc1)CC(=O)Nc1ccc(Br)cc1F was read as DNMT1 block 0.6, Rpn11 block 3.2, LMPTP block 1.3, Scp-1 inhibitor -3.8, STEP block 3.1 and SUMO1-SIM PPI 6.7.
CC(C)C[C@H]1CNC(=S)N1C[C@H]1CCCN1C[C@H](Cc1ccccc1)N1C[C@H](CC(C)C)N(CCc2ccccc2)C1=S was read as DNMT1 block 1.3, Rpn11 block 3.1, LMPTP block 5.5, STEP block 12.8 and SUMO1-SIM PPI -3.6.
Screening O=C(COc1ccc(/C=N/NC(=O)c2ccccc2O)cc1)Nc1ccccc1 returned DNMT1 block -3.8, Rpn11 block 3.7, LMPTP block 66.7*, Scp-1 inhibitor 65.0*, STEP block 84.7*, SUMO1-SIM PPI 0.7, Scp1 confirm 64.8*, Scp-1 MG ctr 2.3, Scp1 DSF -10.7 and STEP inh conf 24.1*.

Screening data from PubChem BioAssay.
